Here are results for 20 compounds from ChEMBL document CHEMBL3046350, “Design, synthesis and herbicidal activity of new iron chelating motifs for HPPD-inhibitors” (Bioorg Med Chem, 2009).

Bounds are passed on as bounds.

In one test the test system is Chenopodium album. Description: Herbicidal activity against Chenopodium album assessed as reduction in plant growth measured 21 days after compound post-emergence spray application. In kind it is functional. In outline:
(§1)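 GR50 = rate giving 50% growth reduction, scored 21 days after postemergence spray. Application rates are expressed in kg/ha.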

The subject of another test is Abutilon theophrasti. Description: Herbicidal activity against Abutilon theophrasti (velvetleaf) assessed as reduction in plant growth measured 21 days after compound post-emergence spray application. It is filed as functional. In outline:
as §1

The subject of another test is Echinochloa crus-galli. In words: Herbicidal activity against Echinochloa crus-galli (barnyard grass) assessed as reduction in plant growth measured 21 days after compound post-emergence spray application. In kind it is functional. The method in brief: as §1
In test [1] the target is T1, 4-hydroxyphenylpyruvate dioxygenase (Arabidopsis thaliana, UniProt P93836).
T1 sequence (P93836 whole entry): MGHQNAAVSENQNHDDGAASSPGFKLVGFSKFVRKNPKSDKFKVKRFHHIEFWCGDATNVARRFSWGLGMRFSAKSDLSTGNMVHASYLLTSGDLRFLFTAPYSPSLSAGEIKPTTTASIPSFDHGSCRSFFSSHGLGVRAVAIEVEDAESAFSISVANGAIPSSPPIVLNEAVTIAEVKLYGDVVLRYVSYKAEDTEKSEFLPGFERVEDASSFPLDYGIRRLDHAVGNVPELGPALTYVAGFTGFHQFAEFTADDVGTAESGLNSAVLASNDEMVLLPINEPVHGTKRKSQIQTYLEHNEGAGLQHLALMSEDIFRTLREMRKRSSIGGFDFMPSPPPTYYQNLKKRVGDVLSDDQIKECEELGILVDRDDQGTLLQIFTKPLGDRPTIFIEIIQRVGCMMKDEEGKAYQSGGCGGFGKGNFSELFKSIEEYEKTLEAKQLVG
In words: Inhibition of Arabidopsis thaliana 4-hydroxyphenylpyruvate dioxygenase. The method in brief:
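Recombinant Arabidopsis thaliana HPPD enzyme, assayed by a previously published method.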

For the next test, the system named is Centaurea cyanus. Description: Herbicidal activity against Centaurea cyanus assessed as reduction in plant growth measured 21 days after compound post-emergence spray application. It is filed as functional.
Another test concerns Setaria italica. In words: Herbicidal activity against Setaria italica assessed as reduction in plant growth measured 21 days after compound post-emergence spray application. In kind it is functional.

Consider `Cc1nc(C)n(O)c1C(=O)c1ccc(S(C)(=O)=O)c(C2=NOCC2)c1Cl`, for which the GR50 with Chenopodium album is given as 0.3 kg/ha; with Abutilon theophrasti, >3 kg/ha; in the test with Echinochloa crus-galli, 2 kg/ha. The IC50 (usually the concentration needed to halve the response being measured) in test [1] is 0.036 µM.
On the same counts, the results for `CCOc1c(S(=O)(=O)CC)ccc(C(=O)c2c(C)[n+]([O-])c(C)n2O)c1Cl` are >3 kg/ha, >3 kg/ha, >3 kg/ha and 0.19 µM.
On the same counts, the results for `CSc1ccc(C(=O)c2c(C)nc(C)n2O)c(C)c1Cl` are >0.5 kg/ha, >0.5 kg/ha, >0.5 kg/ha and > 20 µM.
On the same counts, the results for `CCOc1c(S(=O)(=O)CC)ccc(C(=O)c2c(C)nc(-c3ccc(Cl)cc3Cl)n2O)c1Cl` are >0.5 kg/ha, >0.5 kg/ha, >0.5 kg/ha and > 20 µM.
On to `CCOc1c(S(=O)(=O)CC)ccc(C(=O)c2c(C)nc(-c3cccn3C)n2O)c1Cl`, for which the GR50 with Chenopodium album, with Abutilon theophrasti and with Echinochloa crus-galli was >3 kg/ha in each case. In addition, the IC50 in test [1] is > 20 µM.
In the case of `Cc1[nH]n(C)c(=O)c1C(=O)c1ccc(S(C)(=O)=O)c(C2=NOCC2)c1Cl`, the GR50 in the test with Chenopodium album, with Abutilon theophrasti and in the test on Echinochloa crus-galli was <0.01 kg/ha in each case. Further, in test [1], the IC50 amounted to 0.19 µM.
Regarding `COc1c(S(C)(=O)=O)ccc(C(=O)c2c(C)nc(C)n2O)c1C`, the figures for the GR50 with Chenopodium album, in the test on Abutilon theophrasti and in the test with Echinochloa crus-galli were 0.06 kg/ha, 0.7 kg/ha and >1 kg/ha, respectively. Besides, the IC50 in test [1] came out at 18 µM.
For the compound `CC(=O)/C(=N/O)C(=O)c1ccc(S(C)(=O)=O)c(C2=NOCC2)c1Cl`, the results for the GR50 in the test on Centaurea cyanus, with Setaria italica and with Echinochloa crus-galli were >3 kg/ha, >3 kg/ha and 2.5 kg/ha, respectively. In test [1], the IC50 came to 13 µM.
In the case of `CCOc1c(S(=O)(=O)CC)ccc(C(=O)c2c(C)nc(CC)n2O)c1Cl`, the GR50 in the test on Chenopodium album is given as 0.2 kg/ha; in the test on Abutilon theophrasti, >0.5 kg/ha; in the test with Echinochloa crus-galli, >0.5 kg/ha. Also, the IC50 in test [1] is 0.071 µM.
On to `CCOc1c(S(=O)(=O)CC)ccc(C(=O)c2c(C)nc(C(C)C)n2O)c1Cl`, for which the GR50 is on record as 1.5 kg/ha in the test with Chenopodium album, >3 kg/ha with Abutilon theophrasti and >3 kg/ha in the test with Echinochloa crus-galli. Further, the concentration for half-maximal inhibition (IC50) in test [1] came to 0.043 µM.
On to `CCOc1c(S(=O)(=O)CC)ccc(C(=O)c2c(C)ncn2O)c1Cl`, for which the GR50 is on record as 0.4 kg/ha in the test with Chenopodium album, >0.5 kg/ha with Abutilon theophrasti and >0.5 kg/ha in the test on Echinochloa crus-galli. The IC50 in test [1] worked out at 20 µM.
On to `Cc1nc(C)n(O)c1C(=O)c1ccc(S(C)(=O)=O)c2ncccc12`, for which the GR50 in the test on Chenopodium album, with Abutilon theophrasti and in the test on Echinochloa crus-galli was >1 kg/ha in each case. Besides, in test [1], the IC50 is > 20 µM.
As to `CSc1ccc(C(=O)/C(=N\O)C(C)=O)c(C)c1Cl`, the GR50 in the test on Centaurea cyanus, in the test on Setaria italica and in the test on Echinochloa crus-galli was >3 kg/ha each time. The IC50 in test [1] is > 20 µM.
Take `COc1c(S(C)(=O)=O)ccc(C(=O)/C(=N\O)C(C)=O)c1C`: the GR50 with Centaurea cyanus, in the test with Setaria italica and in the test on Echinochloa crus-galli was >3 kg/ha throughout. In addition, in test [1], the IC50 is > 20 µM.
As for `CCOc1c(S(=O)(=O)CC)ccc(C(=O)c2c(C)nc(-c3cccs3)n2O)c1Cl`, the GR50 with Chenopodium album, with Abutilon theophrasti and in the test with Echinochloa crus-galli was >3 kg/ha each time. In test [1], the half-maximal inhibitory concentration (IC50) was > 20 µM.
Regarding `CCOc1c(S(=O)(=O)CC)ccc(C(=O)c2c(C)nc(-c3ccccc3)n2O)c1Cl`, the GR50 with Chenopodium album, in the test with Abutilon theophrasti and with Echinochloa crus-galli was >0.5 kg/ha in each case. The IC50 in test [1] was > 20 µM.
As for `Cc1nc(C)n(O)c1C(=O)c1ccc(S(C)(=O)=O)cc1Cl`, the GR50 with Chenopodium album, with Abutilon theophrasti and with Echinochloa crus-galli was >0.5 kg/ha each time. Further, in test [1], the IC50 is > 20 µM.
As for `CCOc1c(S(=O)(=O)CC)ccc(C(=O)/C(=N\O)C(C)=O)c1Cl`, the GR50 with Centaurea cyanus, in the test on Setaria italica and with Echinochloa crus-galli was >3 kg/ha each time. In test [1], the IC50 was 20 µM.
Regarding `CCOc1c(S(=O)(=O)CC)ccc(C(=O)c2c(C)nc(C)n2O)c1Cl`, the GR50 in the test with Chenopodium album stood at 0.05 kg/ha; in the test with Abutilon theophrasti, 0.1 kg/ha; with Echinochloa crus-galli, 0.5 kg/ha. The compound also had an IC50 in test [1] of 0.048 µM.
On the same counts, the results for `Cc1cc(C)c(C(=O)c2c(C)nc(C)n2O)c(C)c1` are >3 kg/ha, >3 kg/ha, >3 kg/ha and > 20 µM.
